Results taken from ChEMBL document CHEMBL1811823, “Quinazolinone linked pyrrolo[2,1-c][1,4]benzodiazepine (PBD) conjugates: Design, synthesis and biological evaluation as potential anticancer agents” (2010).
The source made the active and inactive calls. The calls are words filed in the database; no cut-off is given here.

Tests used:
CCRF-CEM = assay: Growth inhibition of human CCRF-CEM cells by NCI anti-cancer screening method; format: functional
Nucleic Acid = assay: Binding affinity to calf thymus DNA assessed as change in melting temperature at 20 uM at pH 7 incubated for 18 hrs at 37 degC by thermal denaturation assay; format: nucleic-acid assay; conditions: Bos taurus
In short: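 CT-DNA (100 µM in phosphate) with 20 µM ligand, 1:5 [PBD]/[DNA], in 10 mM sodium phosphate/1 mM Na2EDTA buffer pH 7.00. Ligand added from methanol solution; incubated at 37 °C for 0 or 18 h. A260 monitored while heating 1 °C/min over 40–90 °C. Tm taken from d(A260)/dT maxima; ΔTm = Tm(DNA+PBD) − Tm(DNA alone). Values are means of at least three determinations, corrected for methanol cosolvent.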

NCI-H226 = assay: Growth inhibition of human NCI-H226 cells by NCI anti-cancer screening method; format: functional
HOP-92 = assay: Growth inhibition of human HOP92 cells by NCI anti-cancer screening method; format: functional
EKVX = assay: Growth inhibition of human EKVX cells by NCI anti-cancer screening method; format: functional
SR = assay: Growth inhibition of human SR cells by NCI anti-cancer screening method; format: functional
MOLT-4 = assay: Growth inhibition of human MOLT4 cells by NCI anti-cancer screening method; format: functional
HL-60 = assay: Growth inhibition of human HL-60(TB) cells by NCI anti-cancer screening method; format: functional
In short: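 Cells grown in RPMI 1640 with 10% FBS and 2 mM L-glutamine were plated at a density set by doubling time. They were held 24 h at 37 °C in 5% CO2 before drug was added, then exposed continuously for 48 h. Cells were fixed with cold TCA (10% final) for 60 min at 4 °C and stained with 0.4% SRB. Bound dye was eluted in 10 mM Tris base and read at 540 nm. Percent growth was taken versus control wells.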

NCI-H522 = assay: Growth inhibition of human NCI-H522 cells by NCI anti-cancer screening method; format: functional
COLO 205 = assay: Growth inhibition of human COLO205 cells by NCI anti-cancer screening method; format: functional
HCT-116 = assay: Growth inhibition of human HCT116 cells by NCI anti-cancer screening method; format: functional
HCT-15 = assay: Growth inhibition of human HCT15 cells by NCI anti-cancer screening method; format: functional
HT-29 = assay: Growth inhibition of human HT-29 cells by NCI anti-cancer screening method; format: functional
SW-620 = assay: Growth inhibition of human SW620 cells by NCI anti-cancer screening method; format: functional
SF-268 = assay: Growth inhibition of human SF268 cells by NCI anti-cancer screening method; format: functional
SF-539 = assay: Growth inhibition of human SF539 cells by NCI anti-cancer screening method; format: functional
U-251 = assay: Growth inhibition of human U251 cells by NCI anti-cancer screening method; format: functional
LOX IMVI = assay: Growth inhibition of human LOXIMVI cells by NCI anti-cancer screening method; format: functional
Malme-3M = assay: Growth inhibition of human MALME-3M cells by NCI anti-cancer screening method; format: functional
OVCAR-3 = assay: Growth inhibition of human OVCAR3 cells by NCI anti-cancer screening method; format: functional
OVCAR-8 = assay: Growth inhibition of human OVCAR8 cells by NCI anti-cancer screening method; format: functional
SK-OV-3 = assay: Growth inhibition of human SKOV3 cells by NCI anti-cancer screening method; format: functional
A498 = assay: Growth inhibition of human A498 cells by NCI anti-cancer screening method; format: functional
NCI [1] = assay: Growth inhibition of human RXF393 cells by NCI anti-cancer screening method; format: functional
TK-10 = assay: Growth inhibition of human TK10 cells by NCI anti-cancer screening method; format: functional
UO-31 = assay: Growth inhibition of human UO31 cells by NCI anti-cancer screening method; format: functional
MCF7 = assay: Growth inhibition of human MCF7 cells by NCI anti-cancer screening method; format: functional
MDA-MB-231 = assay: Growth inhibition of human MDA-MB-231 cells by NCI anti-cancer screening method; format: functional
NCI [2] = assay: Growth inhibition of human Hs 578T cells by NCI anti-cancer screening method; format: functional
MDA-MB-435 = assay: Growth inhibition of human MDA-MB-435 cells by NCI anti-cancer screening method; format: functional
MDA-MB-468 = assay: Growth inhibition of human MDA-MB-468 cells by NCI anti-cancer screening method; format: functional
PC-3 = assay: Growth inhibition of human PC3 cells by NCI anti-cancer screening method; format: functional
SK-MEL-28 = assay: Growth inhibition of human SK-MEL-28 cells by NCI anti-cancer screening method; format: functional
UACC-257 = assay: Growth inhibition of human UACC257 cells by NCI anti-cancer screening method; format: functional
A-375 [3] = assay: Cytotoxicity against human A375 cells assessed as cell viability after 24 hrs by MTT assay; format: functional
In short: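 A375 cells seeded at 10,000/well, incubated overnight, then treated for 24 h. MTT added at 10% of culture volume for 2 h at 37 °C. Formazan dissolved in 20% SDS/50% DMF overnight at 37 °C; absorbance read at 570 nm against a medium blank. Viability expressed as percent of untreated cells.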

A-375 [4] = assay: Increase in p53 protein expression in human A375 cells at 4 uM after 24 hrs by Western blot; format: functional, cell-based
In short: (§1)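 A375 cells (DMEM, 10% FCS, 37 °C, 5% CO2) were treated at 4 µM for 24 h. Lysates were loaded at 30 µg protein/lane on 12% SDS-PAGE and transferred to PVDF. Membranes were blocked 2 h in TBST, incubated with primary antibody overnight at 4 °C (p53 1:100, p27 1:500, NF-κB p65 1:500), then HRP secondary 1 h, with chemiluminescent detection. β-actin was the loading control; untreated and DMSO controls were run.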

A-375 [5] = assay: Inhibition of NF-kappaB signaling in human A375 cells at 4 uM after 24 hrs by Western blot; format: cell-based; in short: as §1
A-375 [6] = assay: Increase in active caspase-3 protein level in human A375 cells at 4 uM after 24 hrs by Western blot; format: functional, cell-based
In short: (§2)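 A375 cells were exposed 24 h at 4 µM. Lysates (30 µg/lane) were run on 12% SDS-PAGE and transferred to PVDF, then probed overnight at 4 °C with anti-cleaved caspase-3 (1:200, detects 21 kDa) or anti-PARP (1:2000, detects 113 and 85 kDa). HRP secondary and chemiluminescence were used. β-tubulin was the loading control; untreated and DMSO controls were included.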

A-375 [7] = assay: Increase in active PARP cleavage product (85kDa) level in human A375 cells at 4 uM after 24 hrs by Western blot; format: functional, cell-based; in short: as §2
A-375 [8] = assay: Decrease in Bcl-2 mRNA expression in human A375 cells at 4 uM after 24 hrs by RT-PCR

Work on `COc1cc2c(cc1OCCCCCOc1ccc(-n3c(C)nc4ccccc4c3=O)cc1)N=C[C@@H]1CCCN1C2=O` yielded a GI50 (CCRF-CEM) of 160 nM, a ΔTm (Nucleic Acid) of 2.3 °C and a GI50 (NCI-H226) of 160 nM. The GI50 (HOP-92) was 350 nM, the GI50 (EKVX) was 870 nM and the GI50 (SR) was 110 nM. The GI50 (MOLT-4) was 190 nM, the GI50 (HL-60) was 180 nM and the GI50 (NCI-H522) was 120 nM. The GI50 (COLO 205) was 180 nM, the GI50 (HCT-116) was 150 nM and the GI50 (HCT-15) was 1090 nM. For the same compound, the GI50 (HT-29) was 260 nM, the GI50 (SW-620) was 160 nM and the GI50 (SF-268) was 260 nM. It also gave a GI50 (SF-539) of 220 nM, a GI50 (U-251) of 160 nM and a GI50 (LOX IMVI) of 150 nM. For the same compound, the GI50 (Malme-3M) was 230 nM, the GI50 (OVCAR-3) was 200 nM and the GI50 (OVCAR-8) was 340 nM. For the same compound, the GI50 (SK-OV-3) was 430 nM, the GI50 (A498) was 160 nM and the GI50 (NCI [1]) was 210 nM. It also gave a GI50 (TK-10) of 310 nM, a GI50 (UO-31) of 360 nM and a GI50 (MCF7) of 170 nM. The GI50 (MDA-MB-231) was 170 nM, the GI50 (NCI [2]) was 160 nM and the GI50 (MDA-MB-435) was 160 nM. It also gave a GI50 (MDA-MB-468) of 160 nM, a GI50 (PC-3) of 290 nM and a GI50 (SK-MEL-28) of 200 nM. For the same compound, the GI50 (UACC-257) was 390 nM, the Activity (A-375 [3]) was 49.01% and the Activity (A-375 [4]) was “Active”. For the same compound, the inhibition (A-375 [5]) was “Active”, the Activity (A-375 [6]) was “Active” and the Activity (A-375 [7]) was “Active”. The “Decrease in Bcl-2 mRNA expression” value (A-375 [8]) was “Active”.
